97 compounds from ChEMBL document CHEMBL4513216, “Probing the Open Global Health Chemical Diversity Library for Multistage-Active Starting Points for Next-Generation Antimalarials” (ACS Infect Dis, 2020) can be followed below.

The nature of the data set: Toxicity liver stage against HepG2, at 10uM. Format: cell-based. The arrangement: test concentration 10 uM, cell line HepG2-A16-CD81EGFP. To be noted: human, HepG2-A16-CD81EGFP cells; read-out: INHIBITION
A digest of the protocol:
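Uninfected HepG2-A16-CD81EGFP cells, 3 × 10^3 per well, 1536-well, plated on prespotted compound at 10 μM final, parasite-free screening media added to match infected plates; puromycin 10 μM positive, DMSO 0.5% negative; run in parallel with 48 h PbLuc assay at 37 °C, 5% CO2; viability by CellTiter-Glo luminescence, normalized to controls.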
As for `Cc1nc2c(c(N3CCCC(CO)C3)n1)CCN(Cc1ccco1)CC2` (configuration not stated), the cytotoxicity at 10 µM was -0.044%.
On to `CCC(NC(=O)CCNC(=O)c1ccccc1F)c1cc(C)ccn1` (configuration not stated), for which the cytotoxicity at 10 µM was -11.4%.
For the compound `CCCn1nc2c(cc1=O)CN(CC(=O)Nc1ccncc1)CC2`, the cytotoxicity at 10 µM is -17.8%.
Turning to `Cc1cccc(C2(CNC(=O)CO)CCCC2)c1`, the cytotoxicity at 10 µM is -19.1%.
Turning to `CC1CN(C(=O)c2ccn(-c3cccc(Cl)c3)n2)CCO1` (configuration not stated), the cytotoxicity at 10 µM is -5.25%.
Take `Cn1cccc1C(=O)N1CC[C@@H]2[C@@H]1CC(=O)N2CC1CCOCC1`: the cytotoxicity at 10 µM is -2.82%.
In the case of `CC(=O)CC(C)(C)NC(=O)CCN(C)Cc1ccc(Cl)s1` it was 7.35%.
`O=C(N[C@H]1COC[C@@H]1N1CCCC1)c1csc(-c2cccs2)n1`: the cytotoxicity at 10 µM was 9.71%.
Consider `COCCN1CCN(Cc2ccncc2)c2ncccc2C1`, for which the cytotoxicity at 10 µM is -70.9%.
As for `COc1ccc2nnc(CCC(=O)Nc3nc(C)c(C)s3)n2n1`, the cytotoxicity at 10 µM was -3.18%.
In the case of `CC[C@@]1(O)CCN(C(=O)CCNC(=O)c2ccc(F)cc2)C[C@H]1O` it was 0.0652%; in that of `CN1CC2(CCN(C(=O)Cc3ccccn3)CC2)OCC1=O`, -3.39%; in that of `Cc1nn(C)c(C)c1C1CCCN1C(=O)c1ccc2nnc(C)n2c1` (configuration not stated), -12.2%.
`CC(C)CN1CCCC(c2nc(O)c3cc(F)ccc3n2)C1` (configuration not stated): the cytotoxicity at 10 µM came to 10.3%.
As to `Cc1nnc(NC(=O)NCc2ccc(C)n2C)s1`, the cytotoxicity at 10 µM was -2.08%.
Turning to `O=C(c1ccccn1)N1CCC(Oc2cccnc2)CC1`, the cytotoxicity at 10 µM is -3.59%.
Then `O=C(Cn1nc(-c2ccc(F)cc2)oc1=O)NCc1ccc(F)cc1`, with 4.13%; and `Cc1ccc(CCNC(=O)N2CCCC(Cc3nccn3C)C2)cn1` (configuration not stated), with -9.26%; and `O=C(c1cccc2ncccc12)N1CCC(Nc2cccnn2)CC1`, with -14.7%.
`Cc1cc(C(C)C(=O)N2CCCN(Cc3cscn3)CC2)c(C)o1` (configuration not stated): the cytotoxicity at 10 µM is -1.58%.
With `Cc1cc(C)c(CNC(=O)NCc2cc(F)cc(F)c2)c(=O)[nH]1`, the cytotoxicity at 10 µM is -4.98%.
Turning to `CCc1cc(N2CCC(NCCSc3nnnn3C)CC2)nc(C)n1`, the cytotoxicity at 10 µM was -15.2%.
Regarding `NC(=O)c1ccc(CNC(=O)Nc2cn[nH]c2)cc1`, the cytotoxicity at 10 µM is -20.4%.
Then `Cn1c(CCNc2nccnc2C#N)nc2ccc(F)cc21`, with -6.92%; and `CC(=O)Nc1nc(CN2CCOC(Cn3nc(C)cc3C)C2)cs1` (configuration not stated), with 4.23%.
Turning to `NC(=O)[C@@H]1Cc2ccccc2N1C(=O)C1CC(c2ccccc2)=NO1` (some centres not stated), the cytotoxicity at 10 µM was 5.79%.
On to `c1cc(CN2CCCC(c3nnc(-c4cnccn4)o3)C2)ccn1` (configuration not stated), for which the cytotoxicity at 10 µM was -9.14%.
In the case of `CCc1nnc2n1CCN(C(=O)C(C)Oc1ccc(C#N)cc1)C2` (configuration not stated) it was -7.04%.
As to `CCC[C@@H]1CN(C(=O)c2cc(-c3cccs3)n(C)n2)C[C@H]1N(C)C`, the cytotoxicity at 10 µM is -1.84%.
As for `CC(C)(C)OC(=O)N1CCN(S(C)(=O)=O)C2(CCCCC2)C1`, the cytotoxicity at 10 µM was determined as 10.3%.
On to `COc1ccc2cc(C3CN(C(=O)CCNC(C)=O)CCO3)ccc2c1` (configuration not stated), for which the cytotoxicity at 10 µM stood at 9.85%.
For the compound `Cc1cc(SCC(=O)O)nc2nn(CC(F)F)c(C)c12`, the cytotoxicity at 10 µM was determined as 45.5%.
Regarding `CC(=O)N(Cc1ncc(C)o1)C1CCN(Cc2nnc(C3CC3)o2)C1` (configuration not stated), the cytotoxicity at 10 µM came out at 5.08%.
With `Cc1ccc(CN2CCN(Cc3ccc4nonc4c3)CC2=O)cc1`, the cytotoxicity at 10 µM is -1.9%.
With `O=C(CCc1ccc(F)cc1)NCc1ccnc(NC2CC2)c1`, the cytotoxicity at 10 µM was -8.78%.
As to `CN1CCN(Cc2cn3c(n2)CN(Cc2ccc(F)cc2)CC3)CC1`, the cytotoxicity at 10 µM is -113%.
For `CN1CCC2(CCC1=O)CCN(C(=O)Cc1ccc(O)c(F)c1)CC2`, the cytotoxicity at 10 µM was -8.99%.
Consider `O=C(O)c1c(NC2CCC2)ncc2c1CCN(C1CCOC1)C2` (configuration not stated), for which the cytotoxicity at 10 µM is 11.4%.
In the case of `O=C(c1cc[nH]n1)N1CCc2cc(Br)sc2C1` it was 7.01%.
Regarding `CC(=O)c1ccc(Cl)c(Cl)c1OCC(=O)NCC(F)(F)F`, the cytotoxicity at 10 µM is -1.2%.
As for `Cc1csc([C@@H]2C[C@@H]3CCN(C(=O)c4cc(C)on4)C[C@H]3O2)n1`, the cytotoxicity at 10 µM came out at 4.88%.
Take `COCC(C)NC(=O)c1nnn(-c2ccc(Br)cc2)n1` (configuration not stated): the cytotoxicity at 10 µM was -0.712%.
In the case of `Cc1cc(C)c(CNC(=O)NCC(c2ccccc2)N(C)C)c(=O)[nH]1` (configuration not stated), the cytotoxicity at 10 µM is -3.19%.
Consider `Cc1cc(-c2cnc(N3CCC(C(N)=O)CC3)nc2C(C)C)on1`, for which the cytotoxicity at 10 µM turned out to be 72.2%.
On to `COc1ccc2nnc(CCCC(=O)NCc3ccccc3)n2n1`, for which the cytotoxicity at 10 µM is -4.1%.
Take `Cc1nc(Cn2c3c(ccc2=O)CCN(CC2CC2)CC3)cs1`: the cytotoxicity at 10 µM is 1.63%.
Then `Cn1cccc1C(=O)N1CCC2(CC1)CN(c1ccccn1)CCO2`, with -10.8%; and `COC(=O)c1ccc(N(C(=O)c2cccnc2C)C(C)C)c(C)c1`, with -8.58%; and `CCC1COCCN1C(=O)CNC(=O)c1ccc2c(c1)CCC2` (configuration not stated), with 8.08%.
In the case of `CCC(=O)N1CCC(c2nc3ccc(NC(C)C)cn3n2)CC1`, the cytotoxicity at 10 µM was -10.2%.
For `COc1ncccc1C(=O)NCCn1nc(C)ccc1=O`, the cytotoxicity at 10 µM was -7.69%.
With `Cc1cc(=O)n(CCNS(=O)(=O)c2cccc(C(F)(F)F)c2)cn1`, the cytotoxicity at 10 µM is -6.98%.
In the case of `Cc1ccnc(OC[C@]23COC[C@H]2CN(C(=O)C2=CCCCC2)C3)n1` it was 0.325%; in that of `Cc1cnn(CC2CCCN2C(=O)c2ccccc2-n2cccn2)c1` (configuration not stated), -4.16%; in that of `CC(C(=O)N1CCN(c2ccccc2Cl)CC1)n1cncn1` (configuration not stated), 5.17%.
In the case of `CNC(=O)Nc1cc(-c2ccc(Br)cc2)nn1CCO`, the cytotoxicity at 10 µM was -1.35%.
Then `Cc1noc(C)c1CN1CCCC1c1nc(-c2ccccc2)no1` (configuration not stated), with -39.2%; and `CC(C)N(C)Cc1nnc2n1CCCN(C(=O)c1ccco1)C2`, with -1.17%.
As to `OC[C@@H]1CCCN1c1ccc(-c2nc(COc3ccccc3)no2)cn1`, the cytotoxicity at 10 µM is -8.42%.
Then `O=C(C1CCCN(Cc2ccccc2)C1)N1CCc2sccc2C1` (configuration not stated), with 2.41%.
For `CCc1nc(CCNC(=O)NC2CCN(C(C)C)C2)sc1C` (configuration not stated), the cytotoxicity at 10 µM is -7.63%.
In the case of `c1ccc(CN2Cc3ccnn3CC(COCc3cccnc3)C2)nc1` (configuration not stated) it was -146%; in that of `c1cncc(CN2CCC3(CCCN(c4nncs4)C3)C2)c1` (configuration not stated), -144%; in that of `Cn1cc(CN2CCC3(CCN(c4cnn(C)c4)C3=O)C2)cn1` (configuration not stated), -83.4%.
For `Cc1nc(CNCC(O)COc2ccc3c(c2)OCO3)cs1` (configuration not stated), the cytotoxicity at 10 µM was 4%.
Take `O=C(Nc1ccccc1)C1CN(Cc2nccs2)CC12CCOCC2` (configuration not stated): the cytotoxicity at 10 µM amounted to 1.61%.
`CCNC(=O)CCN1CCC(c2cc(N3CCOCC3)nc(C)n2)CC1`: the cytotoxicity at 10 µM was -10.8%.
In the case of `CC(C)N1CCCC(C(=O)NCCCc2cnn(C)c2)C1` (configuration not stated) it was 17.1%; in that of `O=C(c1ncoc1-c1ccco1)N(Cc1ccco1)CC1CCCO1` (configuration not stated), -2.05%; in that of `Cc1nccn1-c1ccc(N2CCC(NC(C)CC(C)C)CC2)cc1` (configuration not stated), 1.71%.
As for `Cc1ccc(NC2CCN(C(=O)c3cc(C)no3)CC2)nn1`, the cytotoxicity at 10 µM is -11.6%.
Regarding `O=C(NC1CC1)c1cc(NC(=O)N2CCCC(O)C2)ccc1Cl` (configuration not stated), the cytotoxicity at 10 µM was -15.5%.
In the case of `CN(C(=O)c1ccccc1Cl)C1CCN(c2ccccn2)CC1` it was -0.577%; in that of `c1cncc(CN2CCC(c3ccc4c(c3)OCO4)CC2)c1`, -0.415%; in that of `COCC(=O)NC1(c2cccc(C(F)(F)F)c2)CCC1`, -50%.
`O=S(=O)(NCc1ccccc1)N1CCCN(c2ccncc2)CC1`: the cytotoxicity at 10 µM is -11%.
With `Cn1cc(CN2CCCC23CCN(Cc2nccn2C)CC3)cn1`, the cytotoxicity at 10 µM is -5.64%.
In the case of `Cc1nnc(C2CCN(c3ncccn3)CC2)o1` it was 10.8%; in that of `O=C1COc2cc(C(=O)NS(=O)(=O)c3ccccc3F)ccc2N1`, -4.79%.
For the compound `COCC(O)CNC(=O)c1coc(COc2ccc3sc(C)nc3c2)n1` (configuration not stated), the cytotoxicity at 10 µM was 10.8%.
Turning to `CCc1nc2n(n1)CC(NCc1cnc(N(CC)CC)s1)CC2` (configuration not stated), the cytotoxicity at 10 µM was 7.39%.
In the case of `Cc1cc(NCc2csc(C)n2)no1`, the cytotoxicity at 10 µM was determined as 9.48%.
As to `Cc1noc(C)c1C(=O)N1CCC2(CC1)CC(Oc1ccccc1)CO2` (configuration not stated), the cytotoxicity at 10 µM was found to be 11.8%.
Turning to `CS(=O)(=O)NCc1ncn2c1CN(Cc1cccs1)CCC2`, the cytotoxicity at 10 µM is -66.8%.
Take `O=C(O)C1CCCN(C(=O)CCn2ccc3c(Br)cccc32)C1` (configuration not stated): the cytotoxicity at 10 µM amounted to 10.9%.
For `COC(=O)[C@@H]1CCCN1C(=O)c1cn(CCCc2ccccc2)nn1`, the cytotoxicity at 10 µM was determined as 3.15%.
Consider `O=C(CCc1ccccc1)N1CCN(C(=O)c2ccc[nH]2)CC1`, for which the cytotoxicity at 10 µM was -5.04%.
For the compound `CN1CCN(Cc2cn3c(n2)CN(C(=O)c2ccccn2)CC3)CC1`, the cytotoxicity at 10 µM is -5.7%.
Consider `Cc1nc(CNC2CCN(Cc3ccccc3)C2)sc1C` (configuration not stated), for which the cytotoxicity at 10 µM was 2.86%.
Then `CC(C)C(O)CNC(=O)Nc1cccc(-c2nccs2)c1` (configuration not stated), with -5.5%; and `O=C(NC1CC(F)(F)C1)[C@]12COC[C@H]1CN(Cc1cccnc1)C2`, with -109%; and `CN1CCOC(C(=O)Nc2nc(-c3ccc(Cl)cc3)n[nH]2)C1` (configuration not stated), with -4.34%.
Take `Cc1cc(C(=O)NC2=NCCS2)c(C)n1-c1ccccn1`: the cytotoxicity at 10 µM was found to be 6.25%.
Regarding `Cc1cc(C(=O)N2CCc3c(CN(C)C(C)C)n[nH]c3C2)[nH]n1`, the cytotoxicity at 10 µM was -133%.
As for `O=C(NCCCN1CCN(c2ncccn2)CC1)NCC1CCCO1` (configuration not stated), the cytotoxicity at 10 µM is -43.1%.
With `CCN1CC(CN(C)Cc2nc(-c3ccoc3)oc2C)CC1=O` (configuration not stated), the cytotoxicity at 10 µM is -5.13%.
Consider `Cn1nccc1C1CCN(Cc2ccn(-c3ccccc3)n2)CC1`, for which the cytotoxicity at 10 µM was found to be 17.3%.
